Measurements from ChEMBL document CHEMBL2346587, “Design, synthesis, and evaluation of a water-soluble antofine analogue with high antiproliferative and antitumor activity” (Bioorg Med Chem, 2013).
Activity calls are given as the source filed them. The rule behind the calls is not given here.

Tests used:
HCT-15 = experiment: Cytotoxicity against human HCT15 cells after 72 hrs by SRB assay; type: functional, cell-based; conditions: HCT-15, 72 h
In short: (§1)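 SRB growth assay: 5 × 10^3 cells/well exposed to a concentration series for 72 h; fixed in 10% TCA 30 min at 4 °C, stained with 0.4% SRB in 1% acetic acid 30 min, dye dissolved in 10 mM Tris pH 10.0, absorbance at 515 nm. Viability relative to vehicle control; IC50 by non-linear regression; at least three experiments. A549-Pa is a paclitaxel-resistant A549 subline.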

A549 [1] = experiment: Antitumor activity against human A549 cells xenografted in athymic nu/nu BALB/c mouse assessed as inhibition of tumor growth at 10 mg/kg, ip administered 35 days post-implantation 3 times a week relative to control; type: functional; conditions: 840 h, route intraperitoneal, read-out: TGI
In short: (§2)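 Female athymic BALB/c nu/nu mice, six weeks old; 2 × 10^6 A549 or A549-Pa cells in 0.1 mL RPMI injected s.c. into right flank on day 0. Dosing began at 95–100 mm3 tumour volume: drug in 1% cremophore in PBS given i.p. three times weekly; controls got vehicle; five mice/group. Tumour volume tracked every 3–5 days; tumours excised and weighed at end; sections immunostained for Ki-67.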

A549 [2] = experiment: Antitumor activity against paclitaxel-resistant human A549 cells xenografted in athymic nu/nu BALB/c mouse assessed as inhibition of Ki-67 expression at 5 to 10 mg/kg, ip administered 35 days post-implantation 3 times a week by immunohistochemistry; type: functional, organism-based; in short: as §2
A549 [3] = experiment: Antitumor activity against human A549 cells xenografted in athymic nu/nu BALB/c mouse assessed as inhibition of tumor growth at 5 mg/kg, ip administered 35 days post-implantation 3 times a week relative to control; type: functional; conditions: 840 h, route intraperitoneal, read-out: TGI; in short: as §2
[4] = target: T1, ATP-dependent translocase ABCB1 (Homo sapiens, UniProt P08183); experiment: Inhibition of P-gp activity in human paclitaxel-resistant A549 cells potentiation of 5 uM paclitaxel-induced cytotoxicity at 0.1 uM by SRB assay; type: cell-based; conditions: a549, 0.1 µM
In short: (§3)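 A549-Pa cells plated at 5 × 10^4 cells/well and co-treated for 48 h with the compound (0–200 nM) plus paclitaxel or gefitinib; growth inhibition by SRB assay. Combination index computed at the 50% inhibition level as CI = D1/(Dx)1 + D2/(Dx)2, comparing combined versus single-agent concentrations.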

[5] = target: T1, ATP-dependent translocase ABCB1; experiment: Inhibition of P-gp activity in human paclitaxel-resistant A549 cells assessed as rhodamine 123 accumulation at 50 nM after 72 hrs by FACS analysis (reference value: 14.4 %); type: cell-based; set-up: scale not given: the % may be the effect or the level left; conditions: a549, 72 h, 0.05 µM
[6] = target: T1, ATP-dependent translocase ABCB1; experiment: Inhibition of P-gp activity in paclitaxel-resistant human A549 cells potentiation of 2.5 uM paclitaxel-induced cytotoxicity at 0.05 uM by SRB assay; type: cell-based; conditions: a549, 0.05 µM; in short: as §3
A549 [7] = experiment: Inhibition of P-gp protein expression level in human paclitaxel-resistant A549 cells at 50 to 200 nM after 48 hrs by Western blot analysis; type: functional, cell-based
In short: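 A549-Pa cells, with parent A549 for comparison, were exposed to compound for 48 h. Lysates were made in boiling SDS sample buffer and protein measured by BCA. Equal protein (25–50 µg) was run on 8–15% SDS-PAGE, transferred to PVDF and blocked in 5% milk/PBST. Anti-P-gp primary was applied overnight at 4 °C, then secondary antibody and ECL detection.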

A549 [8] = experiment: Cytotoxicity against human paclitaxel-resistant A549 cells after 72 hrs by SRB assay; type: functional, cell-based; conditions: A549, 72 h; in short: as §1
A549 [9] = experiment: Inhibition of AKT/mTOR signaling in human A549 cells assessed as inhibition of 4E-BP1 phosphorylation at 50 to 400 nM after 24 hrs by Western blot analysis; type: cell-based
In short: (§4)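 A549 cells plated at 3 × 10^5 per 60 mm dish, grown 24 h, then exposed to a concentration series for 24 h. Lysed in boiling SDS sample buffer with NaF and orthovanadate; protein by BCA; 25–50 µg run on 8–15% SDS-PAGE, transferred to PVDF, blocked in 5% milk/PBST, primary antibodies overnight at 4 °C, secondary 1–2 h, ECL detection.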

A549 [10] = experiment: Inhibition of AKT-mediated mTOR phosphorylation at Ser2448 residue in human A549 cells at 50 to 400 nM after 24 hrs by Western blot analysis; type: cell-based; in short: as §4
A549 [11] = experiment: Inhibition of AKT phosphorylation at T308 residue in human A549 cells at 50 to 400 nM after 24 hrs by Western blot analysis; type: cell-based; in short: as §4
A549 [12] = experiment: Effect on CDK2 protein expression at G0/G1 phase in human A549 cells at 50 to 400 nM after 24 hrs by Western blot analysis; type: functional, cell-based; in short: as §4
A549 [13] = experiment: Inhibition of AKT activation in human A549 cells assessed as reduction in c-myc protein expression at 50 to 400 nM after 24 hrs by Western blot analysis; type: cell-based; in short: as §4
A549 [14] = experiment: Inhibition of AKT/c-myc signaling in human A549 cells assessed as reduction in CDK4 protein expression at 50 to 400 nM after 24 hrs by Western blot analysis; type: cell-based; in short: as §4
[15] = Inhibition of Wnt signaling in human A549 cells assessed as reduction in cyclin D1 protein expression at 50 to 400 nM after 24 hrs by Western blot analysis; type: cell-based
In short: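 A549 cells were seeded at 3 × 10^5 per 60 mm dish, grown 24 h, then given graded compound concentrations for 24 h. Lysis was in boiling SDS buffer, with BCA protein assay. 25–50 µg per lane was run on 8–15% SDS-PAGE and blotted to PVDF. Primary antibodies (1:1000–1:2000) went on overnight at 4 °C, then secondary and ECL read-out.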

A549 [16] = experiment: Cell cycle arrest in human A549 cells assessed as accumulation at sub-G1 phase at 400 nM after 24 hrs by flow cytometry (reference value: 1.40 %); type: functional
A549 [17] = experiment: Cell cycle arrest in human A549 cells assessed as accumulation at sub-G1 phase at 200 nM after 24 hrs by flow cytometry (reference value: 1.40 %); type: functional
A549 [18] = experiment: Cell cycle arrest in human A549 cells assessed as accumulation at G2/M phase at 100 nM after 24 hrs by flow cytometry (reference value: 22.84 %); type: functional
A549 [19] = experiment: Cell cycle arrest in human A549 cells assessed as accumulation at G2/M phase at 50 nM after 24 hrs by flow cytometry (reference value: 22.84 %); type: functional
A549 [20] = experiment: Cell cycle arrest in human A549 cells assessed as accumulation at S phase at 200 nM after 24 hrs by flow cytometry (reference value: 13.38 %); type: functional
A549 [21] = experiment: Cell cycle arrest in human A549 cells assessed as accumulation at G0/G1 phase at 400 nM after 24 hrs by flow cytometry (reference value: 62.38 %); type: functional
A549 [22] = experiment: Cytotoxicity against human A549 cells after 72 hrs by SRB assay; type: functional, cell-based; conditions: A549, 72 h; in short: as §1
HCT-116 = experiment: Cytotoxicity against human HCT116 cells after 72 hrs by SRB assay; type: functional, cell-based; conditions: HCT-116, 72 h; in short: as §1
A549 [23] = experiment: human A549 cells assessed as morphological changes at 50 to 400 nM after 24 hrs by inverted phase-contrast microscopy

T1 sequence (P08183 whole entry): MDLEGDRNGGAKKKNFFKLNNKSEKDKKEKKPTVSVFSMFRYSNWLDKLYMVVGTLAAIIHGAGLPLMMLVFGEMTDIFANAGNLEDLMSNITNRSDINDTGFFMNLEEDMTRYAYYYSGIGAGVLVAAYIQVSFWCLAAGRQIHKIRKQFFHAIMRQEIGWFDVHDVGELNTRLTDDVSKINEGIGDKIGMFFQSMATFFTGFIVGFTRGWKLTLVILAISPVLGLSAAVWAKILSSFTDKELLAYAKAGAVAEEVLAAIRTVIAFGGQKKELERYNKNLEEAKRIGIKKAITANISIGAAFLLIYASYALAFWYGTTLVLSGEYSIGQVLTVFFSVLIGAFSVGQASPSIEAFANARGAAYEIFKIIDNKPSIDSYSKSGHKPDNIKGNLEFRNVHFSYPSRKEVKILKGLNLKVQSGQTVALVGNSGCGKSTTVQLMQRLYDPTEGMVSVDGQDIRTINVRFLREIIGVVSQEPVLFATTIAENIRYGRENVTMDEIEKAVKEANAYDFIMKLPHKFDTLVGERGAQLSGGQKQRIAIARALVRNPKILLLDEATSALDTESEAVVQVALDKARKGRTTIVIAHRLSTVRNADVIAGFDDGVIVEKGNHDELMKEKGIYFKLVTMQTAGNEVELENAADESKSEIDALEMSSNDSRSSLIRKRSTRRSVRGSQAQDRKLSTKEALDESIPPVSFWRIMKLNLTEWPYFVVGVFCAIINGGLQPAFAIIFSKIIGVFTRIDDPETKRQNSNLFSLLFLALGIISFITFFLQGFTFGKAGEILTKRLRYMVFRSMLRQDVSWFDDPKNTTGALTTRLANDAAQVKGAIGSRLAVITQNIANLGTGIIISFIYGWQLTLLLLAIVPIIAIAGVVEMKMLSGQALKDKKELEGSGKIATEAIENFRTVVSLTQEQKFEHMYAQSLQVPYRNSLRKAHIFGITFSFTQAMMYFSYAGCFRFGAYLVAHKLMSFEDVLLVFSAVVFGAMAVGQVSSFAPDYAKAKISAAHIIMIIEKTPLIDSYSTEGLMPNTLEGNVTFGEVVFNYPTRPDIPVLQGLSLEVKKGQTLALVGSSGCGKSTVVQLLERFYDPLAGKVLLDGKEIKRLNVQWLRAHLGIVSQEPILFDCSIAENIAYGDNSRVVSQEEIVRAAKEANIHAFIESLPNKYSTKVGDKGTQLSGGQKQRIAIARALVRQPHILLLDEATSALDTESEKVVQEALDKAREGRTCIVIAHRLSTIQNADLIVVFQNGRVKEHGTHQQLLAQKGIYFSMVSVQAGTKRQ

- Activity [5]: 28.7%
SMILES: COc1ccc2c3c(c4cc(OC)c(OC)cc4c2c1)C[C@@]1(CO)CCCN1C3
- IC50 (HCT-15): 0.16 µM
- inhibition in vivo at 10 mg/kg (A549 [1]): 60.7%
- inhibition (A549 [2]): Active
- inhibition in vivo at 5 mg/kg (A549 [3]): 54.9%
- fractional inhibitory concentration index (FICI) [4]: 0.391
- fractional inhibitory concentration index (FICI) [6]: 0.242
- inhibition (A549 [7]): Active
- IC50 (A549 [8]): 0.2 µM
- inhibition (A549 [9]): Active
- inhibition (A549 [10]): Active
- inhibition (A549 [11]): Active
- Activity (A549 [12]): inactive
- inhibition (A549 [13]): Active
- inhibition (A549 [14]): Active
- inhibition [15]: Active
- Activity (A549 [16]): 1.21%
- Activity (A549 [17]): 1.29%
- Activity (A549 [18]): 18.53%
- Activity (A549 [19]): 20.71%
- Activity (A549 [20]): 10.94%
- Activity (A549 [21]): 67.01%
- IC50 (A549 [22]): 0.12 µM
- IC50 (HCT-116): 0.06 µM
- Activity (A549 [23]): Active
